The nature of one data set: Toxicokinetic. The class given is in vivo, BALB/c mice. Put shortly:
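Female BALB/c mice (12/group) got vancomycin iv or ip at 50, 200 or 400 mg/kg. Retro-orbital EDTA plasma came from three mice per time point, 0.083–24 h after doses 1 and 7. Plasma went through SPE with a tinidazole internal standard, eluted in acetonitrile:KH2PO4 pH 4, then gradient LC; calibration by 1/y-weighted regression of peak-area ratio. Noncompartmental analysis; F = (AUCip/AUCiv)×(Doseiv/Doseip).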

Data set [1] has as its system BALB/c mice. Nature of the data set: Serum clinical chemistry, 7-day toxicity study. The format is in vivo. To be noted: for BUN change: 3 mice per group. Put shortly: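 Groups of six female BALB/c mice were dosed iv or ip with the test compound at 50, 200 or 400 mg/kg once daily for 7 days; controls got 0.9% saline by the same route. Retro-orbital blood was taken from three randomly selected mice per group on day 3 (before the third dose) and day 8 (before sacrifice). Serum BUN, ALP and GGT were measured by an outside veterinary laboratory.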

For data set [2] the following is noted: after iv administration in human; ref Palmer-Toy, 2000; Rybak, 2006; cited from earlier work.
Data set [3] relates to BALB/c mice. Briefly: Histopathology, 7-day toxicity study. The format is in vivo.
The mark [4] stands for this setting: high-dose treatment, day 8, serum.

Regarding `CN[C@H](CC(C)C)C(=O)N[C@H]1C(=O)N[C@@H](CC(N)=O)C(=O)N[C@H]2C(=O)N[C@H]3C(=O)N[C@H](C(=O)N[C@H](C(=O)O)c4cc(O)cc(O)c4-c4cc3ccc4O)[C@H](O)c3ccc(c(Cl)c3)Oc3cc2cc(c3O[C@@H]2O[C@H](CO)[C@@H](O)[C@H](O)[C@H]2O[C@H]2C[C@](C)(N)[C@H](O)[C@H](C)O2)Oc2ccc(cc2Cl)[C@H]1O` [vancomycin], the “AUC^0→∞ after iv relative to ip administration (iv higher)” value in “Toxicokinetic” (BALB/c mice, 200 mg/kg) is on record as 1.7 fold. Besides, in “Toxicokinetic” (BALB/c mice, 200 mg/kg, after seven doses), the “difference in Cmax value between iv and ip administration (iv higher)” value stood at 3.4 fold. For the same compound, the “clinical condition of animals in TK study” value in “Toxicokinetic” (iv high-dose group (400 mg/kg), some animals) is listed as “moribund or dead”. In addition, in the data set on BALB/c mice [1] (50, 200, 400 mg/kg/day iv or ip x7), the “CRE (serum creatinine) levels” value was “not significantly affected”. The BUN change result in the data set on BALB/c mice [1] (high-dose (400 mg/kg/day x7) ip, day 8, serum) was “trend toward increased BUN values”. In addition, in the data set with BALB/c mice [1] (high-dose (400 mg/kg/day x7) iv, day 8, serum), the BUN change entry is given as “statistically significant increase”. For the same compound, in the data set with BALB/c mice [1] (setting [4]), the “alkaline phosphatase (ALP)” value is on record as “affected” and the “gamma-glutamyl transferase (GGT)” value is recorded as “affected”. The “Cmax in human (also therapeutic range)” value in data set [2] was 20000 to 50000 ng/mL. For the same compound, in the data set on BALB/c mice [3] (400 mg/kg/day either iv or ip x7, day 8, H&E), the “primary histopathological finding in kidneys” value is “proximal tubular necrosis”. Further, the “inflammatory cell infiltration into the affected renal tissue” value in the data set on BALB/c mice [3] (400 mg/kg/day iv or ip x7, day 8, H&E) was “minimal”. The “signs of toxicity in clinical chemistry and histopathology assessments” value in the data set on BALB/c mice [3] (iv-200 (200 mg/kg/day iv x7)) was “did not exhibit signs of toxicity”.
